Active and inactive are the calls of the source. The calls are words filed in the database; no cut-off is given here.
Experiments:
[1] = test system: RAW264.7; test: Antiinflammatory activity in mouse RAW264.7 cells assessed as inhibition of LPS-induced NO production treated 2 hrs before LPS challenge measured after 24 hrs; type: functional, cell-based
Summary of the method: (§1)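 Cells were pretreated with compound for 2 h before LPS (1 μg/mL), then incubated 24 h. NO production was determined by nitrite/nitrate assay and expressed as a percentage of LPS-stimulated cells (means, SEM). IC50 is the concentration giving 50% inhibition of NO production. Data come from at least three independent experiments, each run in duplicate.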

[2] = test system: RAW264.7; test: Antiinflammatory activity in mouse RAW264.7 cells assessed as LPS-induced NO production at 10 uM treated 2 hrs before LPS challenge measured after 24 hrs
[3] = test system: RAW264.7; test: Antiinflammatory activity in mouse RAW264.7 cells assessed as inhibition of LPS-induced NO production at 20 uM treated 2 hrs before LPS challenge measured after 24 hrs; type: functional, cell-based; summary of the method: as §1
[4] = test system: RAW264.7; test: Antiinflammatory activity in mouse RAW264.7 cells assessed as inhibition of IL-1beta release at 20 uM after 24 hrs by ELISA; type: functional, cell-based
Summary of the method: (§2)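 RAW 264.7 cells were preincubated 2 h with compound (5–20 μM), then stimulated with LPS (1 μg/mL) for 24 h. IL-1β release was measured by ELISA and compared with LPS-stimulated and unstimulated cells. Data come from at least three independent experiments, each run in duplicate.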

[5] = test system: RAW264.7; test: Antiinflammatory activity in mouse RAW264.7 cells assessed as inhibition of LPS-induced iNOS expression at 20 uM after 24 hrs by Western blot analysis; type: functional, cell-based
Summary of the method: (§3)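 Western blot quantitation of iNOS protein, with β-actin as loading control. RAW 264.7 cells were given a 2 h compound pretreatment (5–20 μM), then 1 μg/mL LPS for 24 h. Data come from at least three independent experiments, each performed in duplicate.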

[6] = molecular target: JNK1/JNK2 (Mus musculus) (UniProt Q91Y86+Q9WTU6); test: Inhibition of LPS-induced JNK1/2 phosphorylation in mouse RAW264.7 cells after 45 mins by Western blot analysis; type: cell-based
Summary of the method: (§4)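 Phosphorylation of p38, JNK1/2 and ERK1/2 was detected by Western blot 45 min after LPS stimulation of RAW 264.7 cells. Each phospho-band was quantified against its total kinase as loading control. Data come from at least three independent experiments, each run in duplicate.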

[7] = molecular target: MAP kinase p38 (Mus musculus) (UniProt P47811+O08911+Q9WUI1+Q9Z1B7); test: Inhibition of LPS-induced p38 MAPK phosphorylation in mouse RAW264.7 cells after 45 mins by Western blot analysis; type: cell-based; summary of the method: as §4
[8] = test system: RAW264.7; test: Antiinflammatory activity in mouse RAW264.7 cells assessed as inhibition of LPS-induced IL-1beta release incubated for 2 hrs prior to LPS challenge measured after 24 hrs by ELISA; type: functional, cell-based; summary of the method: as §2
[9] = test system: RAW264.7; test: Antiinflammatory activity in mouse RAW264.7 cells assessed as inhibition of LPS-induced iNOS protein expression incubated for 2 hrs prior to LPS challenge measured after 24 hrs by Western blot analysis; type: functional, cell-based; summary of the method: as §3
[10] = test system: RAW264.7; test: Cytotoxicity against mouse RAW264.7 cells up to 20 uM; type: cell-based
[11] = test system: RAW264.7; test: Antiinflammatory activity in mouse RAW264.7 cells assessed as inhibition of IL-1beta release at 10 uM after 24 hrs by ELISA; type: functional, cell-based; summary of the method: as §2
[12] = test system: RAW264.7; test: Antiinflammatory activity in mouse RAW264.7 cells assessed as inhibition of LPS-induced iNOS expression at 10 uM after 24 hrs by Western blot analysis; type: functional, cell-based; summary of the method: as §3
[13] = test system: RAW264.7; test: Antiinflammatory activity in mouse RAW264.7 cells assessed as inhibition of LPS-induced NO production at 10 uM treated 2 hrs before LPS challenge measured after 24 hrs; type: functional; summary of the method: as §1
[14] = Mus musculus, RAW264.7, read-out: IC50

Sequence of JNK1/JNK2 (Mus musculus) (Q91Y86 whole entry, looked up): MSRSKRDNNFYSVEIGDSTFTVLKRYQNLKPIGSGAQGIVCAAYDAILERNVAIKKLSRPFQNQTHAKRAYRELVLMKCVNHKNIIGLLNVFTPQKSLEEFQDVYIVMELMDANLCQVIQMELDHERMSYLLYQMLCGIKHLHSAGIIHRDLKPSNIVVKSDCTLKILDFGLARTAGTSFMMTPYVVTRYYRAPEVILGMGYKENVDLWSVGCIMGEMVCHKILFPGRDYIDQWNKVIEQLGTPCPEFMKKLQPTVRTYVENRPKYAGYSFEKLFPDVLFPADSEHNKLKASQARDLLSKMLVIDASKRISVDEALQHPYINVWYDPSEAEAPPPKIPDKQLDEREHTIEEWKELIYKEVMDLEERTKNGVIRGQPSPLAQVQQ
Sequence of JNK1/JNK2 (Mus musculus) (Q9WTU6 whole entry, looked up): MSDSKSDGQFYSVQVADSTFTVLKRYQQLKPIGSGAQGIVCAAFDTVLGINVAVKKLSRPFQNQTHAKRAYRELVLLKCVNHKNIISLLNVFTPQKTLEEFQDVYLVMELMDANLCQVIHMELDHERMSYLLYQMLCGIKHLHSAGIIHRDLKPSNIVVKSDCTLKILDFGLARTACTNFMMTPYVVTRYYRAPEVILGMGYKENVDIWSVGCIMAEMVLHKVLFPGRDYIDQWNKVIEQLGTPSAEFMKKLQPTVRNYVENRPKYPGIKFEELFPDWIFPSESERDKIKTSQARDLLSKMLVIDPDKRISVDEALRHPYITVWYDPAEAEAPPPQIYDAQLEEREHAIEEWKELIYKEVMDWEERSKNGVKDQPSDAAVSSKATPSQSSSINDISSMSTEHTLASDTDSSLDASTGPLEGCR

| Compound | IC50 [1, 14] | NO production % at 10 µM [2] | further results |
| --- | --- | --- | --- |
| COc1ccc(C(O)C2c3cc(OC)cc(OC)c3[C@@H](c3ccc(OC)cc3)[C@@H]2c2cc(OC)cc(OC)c2)cc1 (stereo not given in full) | > 200 µM | 77% |  |
| Oc1ccc(/C=C2/c3cc(O)cc(O)c3[C@@H](c3ccc(O)cc3)[C@@H]2c2cc(O)cc(O)c2)cc1 |  | 70% | IC50 ([1]; raw264.7): Not Active |
| COc1ccc([C@@H]2c3c(OC)cc(OC)cc3/C(=C/c3ccccc3)[C@H]2c2cc(OC)cc(OC)c2)cc1 | > 200 µM | 88.2% |  |
| COc1ccc([C@@H]2c3c(OC)cc(OC)cc3C(SCc3ccc(C)cc3)[C@H]2c2cc(OC)cc(OC)c2)cc1 (stereo not given in full) | > 200 µM | 86.3% |  |
| COc1ccc(C(O)C2c3cc(OC)cc(OC)c3[C@@H](c3ccccc3)[C@@H]2c2cc(OC)cc(OC)c2)cc1 (stereo not given in full) | 16.5 µM | 67.8% |  |
| COc1cc(OC)cc([C@@H]2C(SCc3ccccc3)c3cc(OC)cc(OC)c3[C@H]2c2ccccc2)c1 (stereo not given in full) | > 200 µM | 75.9% |  |
| COc1ccc([C@@H]2c3c(OC)cc(OC)cc3C(C(O)c3ccccc3)[C@H]2c2cc(OC)cc(OC)c2)cc1 (stereo not given in full) | > 200 µM | 75.4% |  |
| COc1ccc([C@@H]2c3c(OC)cc(OC)cc3/C(=C/c3ccc(Cl)cc3)[C@H]2c2cc(OC)cc(OC)c2)cc1 | > 200 µM | 90.7% |  |
| COc1ccc(CSC2c3cc(OC)cc(OC)c3[C@@H](c3ccccc3)[C@@H]2c2cc(OC)cc(OC)c2)cc1 (stereo not given in full) | > 200 µM | 72.4% |  |
| COc1ccc([C@@H]2c3c(OC)cc(OC)cc3C(SCc3ccccc3)[C@H]2c2cc(OC)cc(OC)c2)cc1 (stereo not given in full) | > 200 µM | 78.1% |  |
| COc1ccc(/C=C2/c3cc(OC)cc(OC)c3[C@@H](c3ccc(OC)cc3)[C@@H]2c2cc(OC)cc(OC)c2)cc1 | 6.26 µM | 56.1% |  |
| COc1ccc(/C=C2/c3cc(OC)cc(OC)c3[C@@H](c3ccccc3)[C@@H]2c2cc(OC)cc(OC)c2)cc1 | > 200 µM | 84.3% |  |
| COc1cc(OC)cc([C@@H]2C(C(O)c3ccccc3)c3cc(OC)cc(OC)c3[C@H]2c2ccccc2)c1 (stereo not given in full) | 21.6 µM | 59.5% |  |
| COc1cc(OC)cc([C@@H]2C(O)c3cc(OC)cc(OC)c3[C@H]2c2ccccc2)c1 (stereo not given in full) | 3.38 µM | 49.5% | inhibition [3]: Active; inhibition [4]: Active; inhibition [5]: Active; inhibition [6]: Dose-dependent effect; inhibition [7]: Dose-dependent effect; inhibition [8]: Dose-dependent effect; inhibition [9]: Dose-dependent effect; Activity [10]: Non-toxic; inhibition [1]: Dose-dependent effect |
| COc1ccc([C@@H]2c3c(OC)cc(OC)cc3C(C(O)c3ccc(Cl)cc3)[C@H]2c2cc(OC)cc(OC)c2)cc1 (stereo not given in full) | > 200 µM | 77.5% |  |
| COc1cc(OC)cc([C@@H]2C(=O)c3cc(OC)cc(OC)c3[C@H]2c2ccc(F)cc2)c1 | 44.8 µM | 57.4% |  |
| COc1ccc([C@@H]2c3c(OC)cc(OC)cc3C(SCc3ccc(Cl)cc3)[C@H]2c2cc(OC)cc(OC)c2)cc1 (stereo not given in full) | > 200 µM | 79.8% |  |

| Compound | IC50 [1, 14] | NO production % at 10 µM [2] | further results |
| --- | --- | --- | --- |
| COc1cc(OC)cc([C@@H]2/C(=C\c3ccccc3)c3cc(OC)cc(OC)c3[C@H]2c2ccccc2)c1 | > 200 µM | 108% |  |
| O=C1c2cc(O)cc(O)c2[C@@H](c2ccc(O)cc2)[C@@H]1c1cc(O)cc(O)c1 [ISOPAUCIFLORAL F] | > 200 µM | 97.1% |  |
| C[S+]([O-])c1ccc(-c2nc(-c3ccc(F)cc3)c(-c3ccncc3)[nH]2)cc1 (stereo not given) |  |  | inhibition [11]: Active; inhibition [12]: Active; inhibition [13]: Active |
| COc1ccc(CSC2c3cc(OC)cc(OC)c3[C@@H](c3ccc(OC)cc3)[C@@H]2c2cc(OC)cc(OC)c2)cc1 (stereo not given in full) | 12.5 µM | 70.5% |  |
| COc1ccc([C@@H]2c3c(OC)cc(OC)cc3C(SCc3ccc(F)cc3)[C@H]2c2cc(OC)cc(OC)c2)cc1 (stereo not given in full) | > 200 µM | 92.5% |  |
| COc1ccc([C@@H]2c3c(OC)cc(OC)cc3C(=O)[C@H]2c2cc(OC)cc(OC)c2)cc1 | > 200 µM | 60.9% |  |
| COc1cc(OC)cc([C@@H]2C(=O)c3cc(OC)cc(OC)c3[C@H]2c2ccccc2)c1 | 27.1 µM | 66% |  |
| COc1cc(OC)cc([C@@H]2C(O)c3cc(OC)cc(OC)c3[C@H]2c2ccc(F)cc2)c1 (stereo not given in full) |  | 54% | IC50 ([1]; raw264.7): Not Active |
| COc1ccc([C@@H]2c3c(OC)cc(OC)cc3C(O)[C@H]2c2cc(OC)cc(OC)c2)cc1 (stereo not given in full) | 7.87 µM | 58.3% |  |
| COc1ccc([C@@H]2c3c(OC)cc(OC)cc3C(C(O)c3ccc(C)cc3)[C@H]2c2cc(OC)cc(OC)c2)cc1 (stereo not given in full) | 26.5 µM | 63.5% |  |
| COc1cccc(-c2cc(=O)c3ccccc3o2)c1N |  |  | inhibition [11]: inactive; inhibition [12]: inactive; inhibition [13]: inactive |
| Oc1ccc([C@@H]2c3c(O)cc(O)cc3[C@H]3[C@H](c4ccc(O)cc4)c4c(O)cc(O)cc4[C@@H]23)cc1 (relative stereo) [PALLIDOL] | > 200 µM | 89.3% |  |
| COc1ccc([C@@H]2c3c(OC)cc(OC)cc3/C(=C/c3ccc(C)cc3)[C@H]2c2cc(OC)cc(OC)c2)cc1 | > 200 µM | 99.2% |  |
| Oc1c2ccccc2c2c3c(cccc13)N=N2 |  |  | inhibition [11]: Active; inhibition [12]: Active; inhibition [13]: Active |
| COc1ccc([C@@H]2c3c(OC)cc(OC)cc3C(C(O)c3ccc(F)cc3)[C@H]2c2cc(OC)cc(OC)c2)cc1 (stereo not given in full) | > 200 µM | 81.4% |  |
| COc1ccc([C@@H]2c3c(OC)cc(OC)cc3/C(=C/c3ccc(F)cc3)[C@H]2c2cc(OC)cc(OC)c2)cc1 | > 200 µM | 95.9% |  |
| COc1ccc([C@@H]2c3c(OC)cc(OC)cc3[C@H]3[C@H](c4ccc(OC)cc4)c4c(OC)cc(OC)cc4[C@@H]23)cc1 | > 200 µM | 80.2% |  |

From ChEMBL document CHEMBL2406927, “Inhibitory effect of resveratrol dimerized derivatives on nitric oxide production in lipopolysaccharide-induced RAW 264.7 cells” (Bioorg Med Chem Lett, 2013)
